Assays:
Rattus norvegicus [1] = assay: Decrease in peripheral blood lymphocyte count in Wistar rat at 10 mg/kg administered via oral gavage measured after 6 hrs; assay type: functional; set-up: scale not given: the % may be the effect or the level left
How it was run: (§1)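 Male Wistar rats (RccHan:WIST) were given 10 mg/kg orally by gavage in vehicle containing 5% DMSO. Blood drawn by sublingual vein puncture under isoflurane before dosing and at the listed times after dosing. Lymphocytes counted on a haematology analyser. Results are % change from baseline, mean of 6-8 animals.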

[2] = target: Sphingosine 1-phosphate receptor 3 (Homo sapiens, UniProt Q99500); assay: Agonist activity at human recombinant S1PR3 expressed in CHO cell membranes incubated for 30 mins by [35S]GTPgammaS binding assay in presence of GDP; assay type: functional
How it was run: (§2)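 Membranes from CHO cells expressing recombinant human S1P1 or S1P3. Compounds were preincubated with membranes for 30 min at room temperature. Reaction stopped by filtration, membrane-bound 35S-GTPγS counted. Geometric mean of ≥3 independent runs.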

Rattus norvegicus [3] = assay: Decrease in peripheral blood lymphocyte count in Wistar rat at 10 mg/kg administered via oral gavage measured after 3 hrs; assay type: functional; set-up: scale not given: the % may be the effect or the level left; how it was run: as §1
Rattus norvegicus [4] = assay: Decrease in peripheral blood lymphocyte count in Wistar rat at 10 mg/kg administered via oral gavage measured after 48 hrs; assay type: functional; set-up: scale not given: the % may be the effect or the level left; how it was run: as §1
Rattus norvegicus [5] = assay: Time duration of maximum lymphocyte count reduction in Wistar rat at 10 mg/kg administered via oral gavage; assay type: functional
How it was run: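 Duration of action is the latest sampling time at which maximal lymphocyte-count reduction was still seen. Male Wistar rats received 10 mg/kg orally, and blood lymphocytes were counted before dosing and at 3, 6 and 24 h (later times in some cases). Mean of 6-8 animals.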

Rattus norvegicus [6] = assay: Decrease in peripheral blood lymphocyte count in Wistar rat at 10 mg/kg administered via oral gavage measured after 24 hrs; assay type: functional; set-up: scale not given: the % may be the effect or the level left; how it was run: as §1
[7] = target: Sphingosine 1-phosphate receptor 1 (Homo sapiens, UniProt P21453); assay: Agonist activity at human recombinant S1PR1 expressed in CHO cell membranes incubated for 30 mins by [35S]GTPgammaS binding assay in presence of GDP; assay type: functional; how it was run: as §2
[8] = Phototoxicity in Balb/c mouse 3T3 clone A31 cells assessed as inhibition of cell viability measured as photo irritancy factor at 0.05 to 100 uM preincubated for 1 hr followed by UVA irradiation measured after 24 hrs by neutral red uptake assay relative to control; assay type: functional
Rattus norvegicus [9] = assay: Decrease in peripheral blood lymphocyte count in Wistar rat at 10 mg/kg administered via oral gavage measured after 96 hrs; assay type: functional; set-up: scale not given: the % may be the effect or the level left; how it was run: as §1
[10] = Plasma concentration in Wistar rat at 10 mg/kg administered via oral gavage measured after 6 hrs by LC-MS/MS analysis; assay type: ADME, organism-based
How it was run: (§3)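 Male Wistar rats received 10 mg/kg orally by gavage. Blood was drawn at the listed times into EDTA tubes, and plasma was prepared by centrifugation at 3000 g for 10 min at 4 °C. Limit of quantification 3 nM.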

[11] = Phototoxicity in Balb/c mouse 3T3 clone A31 cells assessed as AUC of UV spectra between 310 and 350 nm normalized to compound concentration at 0.05 to 100 uM preincubated for 1 hr followed by UVA irradiation measured after 24 hrs by neutral red uptake assay relative to control; assay type: functional
[12] = Plasma concentration in Wistar rat at 10 mg/kg administered via oral gavage measured after 144 hrs by LC-MS/MS analysis; assay type: ADME, organism-based; how it was run: as §3
[13] = Plasma concentration in Wistar rat at 10 mg/kg administered via oral gavage measured after 96 hrs by LC-MS/MS analysis; assay type: ADME, organism-based; how it was run: as §3
Rattus norvegicus [14] = assay: Decrease in peripheral blood lymphocyte count in Wistar rat at 10 mg/kg administered via oral gavage measured after 144 hrs; assay type: functional; set-up: scale not given: the % may be the effect or the level left; how it was run: as §1
[15] = Half life in Wistar rat at 10 mg/kg administered via oral gavage by LC-MS/MS analysis; assay type: ADME, organism-based; settings: in vivo
How it was run: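 Oral half-life was calculated from plasma concentrations measured in the lymphocyte-count study, in which male Wistar rats received 10 mg/kg orally. Plasma was prepared from EDTA blood by centrifugation at 3000 g for 10 min at 4 °C.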

[16] = Plasma concentration in Wistar rat at 10 mg/kg administered via oral gavage measured after 3 hrs by LC-MS/MS analysis; assay type: ADME, organism-based; how it was run: as §3
[17] = Plasma concentration in Wistar rat at 10 mg/kg administered via oral gavage measured after 24 hrs by LC-MS/MS analysis; assay type: ADME, organism-based; how it was run: as §3
[18] = Plasma concentration in Wistar rat at 10 mg/kg administered via oral gavage measured after 72 hrs by LC-MS/MS analysis; assay type: ADME, organism-based; how it was run: as §3
Rattus norvegicus [19] = assay: Decrease in peripheral blood lymphocyte count in Wistar rat at 10 mg/kg administered via oral gavage measured after 72 hrs; assay type: functional; set-up: scale not given: the % may be the effect or the level left; how it was run: as §1

Sphingosine 1-phosphate receptor 3, sequence (Q99500 whole entry): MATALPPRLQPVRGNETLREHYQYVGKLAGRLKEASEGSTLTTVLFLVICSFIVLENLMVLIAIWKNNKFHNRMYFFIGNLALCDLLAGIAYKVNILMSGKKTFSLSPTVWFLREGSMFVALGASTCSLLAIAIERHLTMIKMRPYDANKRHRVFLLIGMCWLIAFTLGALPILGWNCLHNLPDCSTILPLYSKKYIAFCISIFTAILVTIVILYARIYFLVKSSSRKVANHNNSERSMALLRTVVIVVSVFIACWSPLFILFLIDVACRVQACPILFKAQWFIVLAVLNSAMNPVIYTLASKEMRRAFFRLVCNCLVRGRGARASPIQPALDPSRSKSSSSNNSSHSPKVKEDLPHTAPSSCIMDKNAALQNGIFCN
Sphingosine 1-phosphate receptor 1, sequence (P21453 whole entry): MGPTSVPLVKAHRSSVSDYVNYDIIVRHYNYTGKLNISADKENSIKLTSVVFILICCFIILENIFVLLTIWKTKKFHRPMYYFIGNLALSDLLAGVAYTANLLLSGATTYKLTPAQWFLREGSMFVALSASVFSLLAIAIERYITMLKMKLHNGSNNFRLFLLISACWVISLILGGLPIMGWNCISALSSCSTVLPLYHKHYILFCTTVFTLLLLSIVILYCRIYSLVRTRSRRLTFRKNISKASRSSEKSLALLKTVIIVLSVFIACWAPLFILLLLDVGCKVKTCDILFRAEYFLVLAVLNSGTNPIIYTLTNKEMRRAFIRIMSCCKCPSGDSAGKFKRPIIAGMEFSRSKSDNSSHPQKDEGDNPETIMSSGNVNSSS

| SMILES | Activity (Rattus norvegicus [1]) [%] | EC50 [2] [nM] | Activity (Rattus norvegicus [3]) [%] | Activity (Rattus norvegicus [4]) [%] | Time (Rattus norvegicus [5]) [h] | Activity (Rattus norvegicus [6]) [%] | EC50 [7] [nM] | Ratio [8] | Activity (Rattus norvegicus [9]) [%] | concentration at 6 h [10] [nM] | Ratio [11] | concentration at 144 h [12] [nM] | concentration at 96 h [13] [nM] | Activity (Rattus norvegicus [14]) [%] | half-life [15] [h] | concentration at 3 h [16] [nM] | concentration at 24 h [17] [nM] | concentration at 72 h [18] [nM] | Activity (Rattus norvegicus [19]) [%] |
| --- | --- | --- | --- | --- | --- | --- | --- | --- | --- | --- | --- | --- | --- | --- | --- | --- | --- | --- | --- |
| CCc1cc(-c2noc(-c3cc(CC(C)C)nc(OC)c3)n2)cc(C)c1OC[C@@H](O)CNC(=O)CO | 59 | 27 | 57 | 59 | 48 | 66 | 0.3 | – | – | – | – | – | – | – | – | – | – | – | – |
| CCc1cc(-c2noc(-c3cc(OC)nc(C4CCCC4)c3)n2)cc(C)c1OC[C@@H](O)CNC(=O)CO | 65 | 71 | 62 | – | 24 | 70 | – | 2.3 | 50 | 1860 | 0.09 | 12 | 68 | 20 | 18 | 2050 | 1070 | – | – |
| CCc1cc(-c2noc(-c3cc(C)nc(OC4CCCC4)c3)n2)cc(C)c1OC[C@@H](O)CNC(=O)CO | 66 | 190 | 69 | – | 24 | 74 | 1 | 7.5 | – | 2040 | 0.12 | – | – | – | 13 | 2200 | 790 | 67 | 43 |

Source: ChEMBL document CHEMBL3797143, “Novel S1P1 receptor agonists - Part 5: From amino-to alkoxy-pyridines” (Eur J Med Chem, 2016)
